# Experimental data reported in ChEMBL document CHEMBL2380235, “Discovery of N-{4-[(3-hydroxyphenyl)-3-methylpiperazin-1-yl]methyl-2-methylpropyl}-4-phenoxybenzamide analogues as selective kappa opioid receptor antagonists” (J Med Chem, 2013).
# The source made the active and inactive calls. The calls are words filed in the database; no cut-off is given here.
# Key:
# [1] = biological target: Kappa-type opioid receptor (Homo sapiens) (UniProt P41145); assay: Intrinsic activity at human kappa opioid receptor expressed in CHO cells at 10 uM by [35S]GTPgammaS binding assay; format: functional, cell-based
# [2] = biological target: Delta-type opioid receptor (Homo sapiens) (UniProt P41143); assay: Intrinsic activity at human delta opioid receptor expressed in CHO cells at 10 uM by [35S]GTPgammaS binding assay; format: functional, cell-based
# [3] = biological target: Mu-type opioid receptor (Homo sapiens) (UniProt P35372); settings: CHO
# Homo sapiens [4] = species: Homo sapiens; assay: Selectivity ratio of Ke for human mu opioid receptor to Ke for human kappa opioid receptor
# Homo sapiens [5] = species: Homo sapiens; assay: Selectivity ratio of Ke for human delta opioid receptor to Ke for human kappa opioid receptor
# [6] = biological target: Kappa-type opioid receptor (Homo sapiens) (UniProt P41145); assay: Antagonist activity at human kappa opioid receptor expressed in CHO cells assessed as inhibition of U69,593-stimulated [35S]GTPgammaS binding; format: functional, cell-based
# Outline: (§1)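 Agonist concentration-response curves (eight concentrations, duplicate) were run with or without a single test-compound concentration. Ke = [L]/(DR−1), where [L] is the test-compound concentration and DR is the ratio of agonist EC50 with versus without compound. At least two test-compound concentrations were used, chosen to shift agonist EC50 rightward at least four-fold while keeping a clear upper asymptote.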
# [7] = biological target: Delta-type opioid receptor (Homo sapiens) (UniProt P41143); assay: Antagonist activity at human delta opioid receptor expressed in CHO cells assessed as inhibition of DPDPE-stimulated [35S]GTPgammaS binding; format: functional, cell-based; outline: as §1
# Sequence of Kappa-type opioid receptor (Homo sapiens) (P41145 whole entry): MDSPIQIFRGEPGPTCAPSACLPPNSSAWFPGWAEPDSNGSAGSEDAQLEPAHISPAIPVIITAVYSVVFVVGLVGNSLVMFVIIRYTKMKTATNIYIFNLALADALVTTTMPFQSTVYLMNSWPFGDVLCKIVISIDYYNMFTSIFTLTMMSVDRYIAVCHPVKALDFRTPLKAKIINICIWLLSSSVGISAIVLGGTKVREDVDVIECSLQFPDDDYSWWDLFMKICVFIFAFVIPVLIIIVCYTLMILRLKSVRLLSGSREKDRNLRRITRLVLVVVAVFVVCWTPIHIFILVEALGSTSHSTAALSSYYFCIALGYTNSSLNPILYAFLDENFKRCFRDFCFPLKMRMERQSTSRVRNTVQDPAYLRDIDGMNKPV
# Sequence of Delta-type opioid receptor (Homo sapiens) (P41143 whole entry): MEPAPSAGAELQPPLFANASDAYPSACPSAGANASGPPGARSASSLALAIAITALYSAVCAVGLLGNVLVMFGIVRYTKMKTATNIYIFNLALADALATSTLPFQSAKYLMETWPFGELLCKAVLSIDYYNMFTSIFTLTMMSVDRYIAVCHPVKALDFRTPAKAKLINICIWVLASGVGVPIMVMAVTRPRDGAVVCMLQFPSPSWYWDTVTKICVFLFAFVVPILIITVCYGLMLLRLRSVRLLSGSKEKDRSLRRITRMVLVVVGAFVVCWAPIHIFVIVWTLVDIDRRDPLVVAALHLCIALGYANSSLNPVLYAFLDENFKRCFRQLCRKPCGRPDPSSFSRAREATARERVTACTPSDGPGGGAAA
# Sequence of Mu-type opioid receptor (Homo sapiens) (P35372 whole entry): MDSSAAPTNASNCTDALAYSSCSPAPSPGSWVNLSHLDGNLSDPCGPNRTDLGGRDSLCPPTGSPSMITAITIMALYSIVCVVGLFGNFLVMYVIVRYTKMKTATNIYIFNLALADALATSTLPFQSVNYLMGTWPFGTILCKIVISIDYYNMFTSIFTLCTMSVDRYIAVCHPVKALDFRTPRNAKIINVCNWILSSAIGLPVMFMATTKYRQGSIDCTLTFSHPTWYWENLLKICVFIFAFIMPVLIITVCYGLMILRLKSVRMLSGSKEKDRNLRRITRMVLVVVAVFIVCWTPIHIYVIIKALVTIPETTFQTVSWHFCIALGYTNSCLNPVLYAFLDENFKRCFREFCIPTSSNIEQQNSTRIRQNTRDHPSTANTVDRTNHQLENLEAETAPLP
Activity [1],Activity [2],Ke [3] [nM],Ratio Ke (Homo sapiens [4]),Ratio Ke (Homo sapiens [5]),Ke [6] [nM],Ke [7] [nM],Compound
inactive,inactive,74,5,7,16.3,,COc1cc(C(=O)N[C@H](CN2CCN(c3cccc(O)c3)[C@@H](C)C2)C(C)C)ccc1Oc1ccccc1O
inactive,inactive,35.1,140,372,0.25,93,COc1cc(C(=O)N[C@H](CN2CCN(c3cccc(O)c3)[C@@H](C)C2)C(C)C)ccc1Oc1cccc(C)c1
inactive,inactive,14.4,89,131,0.16,21,Cc1cccc(Oc2ccc(C(=O)N[C@H](CN3CCN(c4cccc(O)c4)[C@@H](C)C3)C(C)C)cc2C)c1
inactive,inactive,21,18,45,1.2,54,CC(C)[C@@H](CN1CCN(c2cccc(O)c2)[C@@H](C)C1)NC(=O)c1ccc(Oc2cccc(C(F)(F)F)c2)cc1
inactive,inactive,,63,463,1.9,,Cc1cccc(Oc2ccc(C(=O)N[C@H](CN3CCN(c4cccc(O)c4)[C@@H](C)C3)C(C)C)c(O)c2)c1
inactive,inactive,,1.6,19,6.2,,COc1cc(C(=O)N[C@H](CN2CCN(c3cccc(O)c3)[C@@H](C)C2)C(C)C)ccc1Oc1cc(C)ccc1O
inactive,inactive,49.4,,,,1550,CC(C)[C@@H](CN1CCN(c2cccc(O)c2)[C@H](C)C1)NC(=O)[C@H]1Cc2ccc(O)cc2CN1
inactive,inactive,49,38,48,1.3,63,COc1cc(Oc2cccc(C)c2)ccc1C(=O)N[C@H](CN1CCN(c2cccc(O)c2)[C@@H](C)C1)C(C)C
inactive,inactive,,7,42,5,,CC(C)[C@@H](CN1CCN(c2cccc(O)c2)[C@@H](C)C1)NC(=O)c1ccc(Oc2ccccc2O)c(Cl)c1
inactive,inactive,13.7,24,142,0.57,81,Cc1cccc(Oc2ccc(C(=O)N[C@H](CN3CCN(c4cccc(O)c4)[C@@H](C)C3)C(C)C)cc2O)c1
inactive,inactive,18,43,20,0.42,8.3,CC(C)[C@@H](CN1CCN(c2cccc(O)c2)[C@@H](C)C1)NC(=O)c1ccc(Oc2cccc(Cl)c2)cc1
inactive,inactive,21.1,28,126,0.76,96,CC(C)[C@@H](CN1CCN(c2cccc(O)c2)[C@@H](C)C1)NC(=O)c1ccc(Oc2ccccc2F)cc1
inactive,inactive,43,148,3790,0.29,1100,Cc1cccc(Oc2ccc(C(=O)N[C@H](CN3CCN(c4cccc(O)c4)[C@@H](C)C3)C(C)C)cc2Cl)c1
inactive,inactive,74.2,,,,1310,CC(C)[C@@H](CN1CCN(c2cccc(O)c2)[C@@H](C)C1)NC(=O)[C@H]1Cc2ccc(O)cc2CN1
inactive,inactive,101,36,723,2.8,2020,CC(C)[C@@H](CN1CCN(c2cccc(O)c2)[C@@H](C)C1)NC(=O)c1ccc(Oc2ccccc2)cn1
inactive,inactive,8.2,3,5,3,15,Cc1ccc(O)c(Oc2ccc(C(=O)N[C@H](CN3CCN(c4cccc(O)c4)[C@@H](C)C3)C(C)C)cc2Cl)c1
inactive,inactive,17,35,88,0.48,42,CC(C)[C@@H](CN1CCN(c2cccc(O)c2)[C@@H](C)C1)NC(=O)c1ccc(Oc2cccc(Br)c2)cc1
inactive,inactive,23.8,70,272,0.34,93,Cc1cccc(Oc2ccc(C(=O)N[C@H](CN3CCN(c4cccc(O)c4)[C@@H](C)C3)C(C)C)cc2)c1O
inactive,inactive,,28,22,0.65,,Cc1cccc(Oc2ccc(C(=O)N[C@H](CN3CCN(c4cccc(O)c4)[C@@H](C)C3)C(C)C)c(C)c2)c1
inactive,inactive,60,38,1120,1.6,1790,CC(C)[C@@H](CN1CCN(c2cccc(O)c2)[C@@H](C)C1)NC(=O)c1ccc(Oc2ccccc2)nc1
inactive,inactive,125,146,906,1.06,960,CC(C)[C@@H](CN1CCN(c2cccc(O)c2)[C@@H](C)C1)NC(=O)c1ccc(Oc2ccccc2O)cc1

Compound,Activity [1],Activity [2],Ke [3] [nM],Ratio Ke (Homo sapiens [4]),Ratio Ke (Homo sapiens [5]),Ke [6] [nM],Ke [7] [nM]
COc1ccccc1Oc1ccc(C(=O)N[C@H](CN2CCN(c3cccc(O)c3)[C@@H](C)C2)C(C)C)cc1,inactive,inactive,127,23,155,5.6,869
COc1ccc(C(=O)N[C@H](CN2CCN(c3cccc(O)c3)[C@@H](C)C2)C(C)C)cc1OC,,inactive,,4,,81.7,
Cc1cc(C(=O)N[C@H](CN2CCN(c3cccc(O)c3)[C@@H](C)C2)C(C)C)ccc1Oc1ccccc1,inactive,inactive,15,24,691,0.63,435
CC(C)[C@@H](CN1CCN(c2cccc(O)c2)[C@@H](C)C1)NC(=O)c1ccc(Oc2cccc(F)c2)cc1,inactive,inactive,30,20,117,1.48,173
COc1cccc(Oc2ccc(C(=O)N[C@H](CN3CCN(c4cccc(O)c4)[C@@H](C)C3)C(C)C)cc2)c1,inactive,inactive,33,52,2380,0.63,1500
CC(C)[C@@H](CN1CCN(c2cccc(O)c2)[C@@H](C)C1)NC(=O)c1ccc(Oc2cccc(O)c2)cc1,inactive,inactive,69,37,338,1.85,625
COc1ccc(Oc2ccc(C(=O)N[C@H](CN3CCN(c4cccc(O)c4)[C@@H](C)C3)C(C)C)cc2)cc1,inactive,inactive,17,28,2300,0.6,1380
CC(C)[C@@H](CN1CCN(c2cccc(O)c2)[C@@H](C)C1)NC(=O)c1ccc(Oc2ccc(O)cc2)cc1,inactive,inactive,71,8,197,8.6,1700
Cc1ccc(O)c(Oc2ccc(C(=O)N[C@H](CN3CCN(c4cccc(O)c4)[C@@H](C)C3)C(C)C)cc2)c1,inactive,inactive,,,,,
Cc1cccc(Oc2ccc(C(=O)N[C@H](CN3CCN(c4cccc(O)c4)[C@@H](C)C3)C(C)C)cc2)c1,inactive,inactive,13,77,771,0.17,131
Cc1ccc(Oc2ccc(C(=O)N[C@H](CN3CCN(c4cccc(O)c4)[C@@H](C)C3)C(C)C)cc2)cc1,inactive,inactive,20,29,272,0.69,188
Cc1cc(C)cc(Oc2ccc(C(=O)N[C@H](CN3CCN(c4cccc(O)c4)[C@@H](C)C3)C(C)C)cc2)c1,inactive,inactive,25,26,80,0.98,78
